SENP7 inh = SENP7 protease inhibition; recombinant SENP7, Z-RLRGG-aminoluciferin luminescence, 40 min; 1.5% of 330,000 active; Q9BQF6; inhibition, % at 5 µM; AID 434973;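 active means inhibition above about 50% at the single test dose, limit read from the data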;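 further: plate controls were DMSO with enzyme for no effect and no enzyme buffer wells for full effect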
SENP1 FRET inh = blocks the human SENP1 SUMO protease catalytic domain | Q9P0U3 | recombinant SENP1 catalytic domain, CyPet-SUMO1-YPet FRET cleavage | inhibition, % at 10 µM | 0.21% of 360,000 active | AID 624204;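 active means inhibition at least 30% at 10 µM, raw YFP signal under a set limit, fluorescence ratio 0.5 to 1.5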;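 further: 0% = enzyme with DMSO and 100% = no enzyme wells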
Target sequence (Q9P0U3 419-644 limits assumed): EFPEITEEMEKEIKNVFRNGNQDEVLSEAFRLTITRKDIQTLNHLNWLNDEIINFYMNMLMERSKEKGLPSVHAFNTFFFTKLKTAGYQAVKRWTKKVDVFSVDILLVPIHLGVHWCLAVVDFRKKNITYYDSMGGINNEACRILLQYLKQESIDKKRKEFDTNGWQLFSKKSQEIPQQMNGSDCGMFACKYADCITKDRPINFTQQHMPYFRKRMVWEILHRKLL
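Test system: hSENP1 catalytic domain, recombinant; Amount: 20 pM final SENP1 enzyme; Medium: Tris pH 8 buffer plus EDTA, NaCl, BME, BSA, NP40, catalase; Schedule: 50 min enzyme reaction, room temperature, light-protected; Technique: FRET fluorescence in CFP and YFP emission channels; Controls: no-enzyme wells low, DMSO-plus-enzyme wells high control.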
SENP8 block-1 = inhibitors of human SENP8 protease | purified SENP8, Z-RLRGG-aminoluciferin cleavage, luminescence | inhibition, % at 10 µM | Q96LD8 | 1.2% of 330,000 active; in the data active means inhibition above about 50%
Target sequence (Q96LD8 whole entry, looked up): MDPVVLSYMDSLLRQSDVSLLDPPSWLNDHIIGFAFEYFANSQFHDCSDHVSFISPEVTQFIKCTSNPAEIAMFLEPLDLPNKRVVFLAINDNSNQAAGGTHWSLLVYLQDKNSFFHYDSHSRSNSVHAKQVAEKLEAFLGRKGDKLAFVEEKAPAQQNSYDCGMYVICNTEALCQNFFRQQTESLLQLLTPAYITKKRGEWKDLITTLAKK
SENP6 block = blocks the human protease SENP6 | Q9GZR1 | Recombinant SENP6 catalytic domain, aminoluciferin luminescence | inhibition, % at 10 µM | 1.8% of 330,000 active | AID 2599;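 active means inhibition above about 50% at the single tested dose, limit read from the data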;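 further: plate controls were DMSO wells with enzyme for no effect and DMSO wells lacking enzyme for full effect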
SENP8 block-2 = SENP8 (human) protease inhibition; Q96LD8; recombinant SENP8, Nedd8 substrate fluorescence; inhibition, % at 20 µM; 0.64% of 360,000 active; AID 602440; in the data active means inhibition mostly above about 40%, no sharp cut-off; inactive means mostly below about 27%
SENP8 confirm = confirmation of human SENP8 protease inhibitors; shares compounds with SENP7 inh; Recombinant SENP8, Z-RLRGG-aminoluciferin luminescence, 60 min; inhibition, % at 12.5 µM; 40% of 6,200 active;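 active means mean inhibition across replicates above about 50%, limit read from the data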
SENP6 conf = confirmation of human SENP6 protease inhibitors | 58% of 6,200 active | shares compounds with SENP7 inh | inhibition, % at 12.5 µM | recombinant SENP6, Z-RLRGG-aminoluciferin luminescence
SENP7 confirm = confirmation of human SENP7 protease inhibitors. recombinant SENP7, Z-RLRGG-aminoluciferin luminescence, 40 min. inhibition, % at 12.5 µM. 69% of 6,200 active. shares compounds with SENP7 inh. AID 488917
Casp3 select = caspase-3 inhibition (SENP selectivity assay); shares compounds with SENP7 inh; purified caspase-3, Z-DEVD-aminoluciferin luminescence, 60 min; inhibition, % at 12.5 µM; 60% of 6,200 active;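 active means mean inhibition above about 50%, limit read from the data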;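 further: plate controls were enzyme with DMSO for no effect and wells without caspase-3 for full effect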
Target sequence (P42574 28-227 limits assumed): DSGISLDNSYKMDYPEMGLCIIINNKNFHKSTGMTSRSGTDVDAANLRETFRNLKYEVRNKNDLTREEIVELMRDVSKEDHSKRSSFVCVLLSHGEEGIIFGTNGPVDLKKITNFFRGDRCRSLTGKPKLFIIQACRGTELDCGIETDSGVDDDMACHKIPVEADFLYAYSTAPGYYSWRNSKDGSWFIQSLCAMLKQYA
SENP luc ctr = counter-screen for SENP inhibitors: luminescence interference. 39% of 6,200 active. Pre-incubated SENP8/Z-RLRGG-aminoluciferin, luciferase luminescence interference. shares compounds with SENP7 inh. inhibition, % at 12.5 µM;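 active means mean inhibition above about 50% when retested at one dose, limit read from the data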;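 further: plate controls were DMSO wells with completed reaction for no effect and substrate without enzyme for full effect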
An asterisk follows results filed as active; . = no result given. Most compounds without a hit are left out; they make up all but 2.5% or so of the library.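 How the source made its calls, unless noted: active means mean inhibition above about 50% in the one-dose retest (limit read from the data); inactive means the rest.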

SMILES	SENP7 inh	SENP1 FRET inh	SENP8 block-1	SENP6 block	SENP8 block-2	SENP8 confirm	SENP6 conf	SENP7 confirm	Casp3 select	SENP luc ctr
Cc1cccc(-c2nc3sc(C)cc3c(=O)o2)c1	-5.4	0.5	-1.2	5.0	-71.1	.	.	.	.	.
O=C(c1ccco1)N1N=C(c2cccs2)CC1c1cc([N+](=O)[O-])ccc1O (centres undefined)	0.8	0.6	15.4	10.3	9.0	.	.	.	.	.
O=c1cc(-c2ccccc2)nc2cc(-c3ccc(F)cc3)[nH]n12	42.5	-16.0	78.6*	87.0*	-488.3	-4.1	2.2	4.4	11.7	1.6
O=C(COC(=O)c1ccccc1)Nc1ncc([N+](=O)[O-])s1	-4.2	-15.8	5.5	5.4	16.8	.	.	.	.	.
COc1cccc(/C=C2\Oc3ccc(O)cc3C2=O)c1O	64.4*	-26.6	55.8*	71.1*	-175.0	71.7*	69.1*	90.3*	72.4*	16.1
O=C(COC(=O)c1ccccn1)Nc1ncc(C(F)(F)F)cc1Cl	0.8	-7.3	23.1	-14.3	13.6	.	.	.	.	.
O=c1oc2cc(O)ccc2c2oc3cc(O)ccc3c12	6.7	-161.3	69.2*	73.6*	-375.5	44.7	50.0	89.3*	62.7*	12.4
Cc1oncc1C(=O)Nc1ccc(C(F)(F)F)cc1	76.1*	0.6	68.1*	78.0*	-2.0	11.7	67.2*	94.1*	76.4*	62.7*
CC(C)(C)c1ccc(C(=O)Nc2cccnc2)cc1	62.2*	0.0	52.6*	68.7*	8.6	12.0	55.1*	85.7*	66.0*	62.3*
Nc1ccc(-c2cnc3ccccc3n2)cc1	62.2*	-37.1	54.6*	62.1*	-99.9	59.0*	55.0*	85.5*	75.4*	60.6*
Cc1ccc(NC(=O)c2ccccc2)s1	-3.3	0.1	0.2	3.1	11.1	.	.	.	.	.
O=C1/C(=C/c2ccccc2)CCCc2ccccc21	65.7*	0.0	75.8*	69.9*	15.9	89.0*	92.9*	97.0*	76.3*	82.8*
C=CC(=O)Nc1cccc(N(C)c2ccnc(Nc3ccc(N4CCN(C)CC4)cc3)n2)c1	.	-1.9	.	.	11.6	.	.	.	.	.
COc1ccc(S(=O)(=O)N2CCC3CC2c2c(-c4ccc(C(F)(F)F)cc4)cccc23)cc1 (centres undefined)	.	0.7	.	.	15.4	.	.	.	.	.
Nc1ccc(/C=C/c2ccc3ncccc3c2)cc1	73.8*	-22.1	52.5*	59.5*	-273.4	45.8	57.3*	79.5*	49.0	10.6
CC(=O)Nc1ccc(-c2cn3c(n2)SCC3)cc1	-3.9	-0.5	-7.8	-13.7	21.6	.	.	.	.	.
Cc1ccccc1Nc1nc(N)c2ccccc2n1	94.8*	0.6	91.1*	2.6	-229.5	93.7*	95.2*	101.6*	96.9*	95.2*
O=C(O)COn1c(-c2ccc(Cl)cc2)nc2ccc(Cl)cc21	-7.7	1.6	-7.3	0.5	-7.1	.	.	.	.	.
COc1ccccc1-c1nnc(SCC(=O)Nc2cccnc2Cl)n1C	11.8	0.6	-4.3	-2.3	2.1	.	.	.	.	.
COc1ccc(S(=O)(=O)N(C)C[C@@H]2OCc3cn(nn3)CCCC(=O)N([C@H](C)CO)C[C@H]2C)cc1	.	1.7	.	.	12.0	.	.	.	.	.
COc1ccc(N2C(=O)c3ccccc3NC(=O)C2C(=O)NCCc2ccccc2F)cc1 (centres undefined)	.	-1.3	.	.	-23.6	.	.	.	.	.
COc1ccc(-c2csc(CCn3nc(C)cc3C)n2)cc1	6.6	-1.3	-0.7	-1.1	-11.5	.	.	.	.	.
Cc1cccc(N(CC(=O)NCc2ccc(F)cc2)C(=O)c2ccco2)c1	1.9	-2.1	-5.7	-20.0	14.1	.	.	.	.	.
Cc1ccc(NC(=O)c2ccco2)cc1C	65.2*	1.6	32.3	67.2*	20.7	50.1*	48.3	79.8*	72.6*	52.0*
COC(=O)c1nn(-c2ccc(-c3ccccc3)cc2)cc1O	96.5*	-8.3	93.4*	97.0*	-492.3	92.4*	97.9*	102.3*	95.2*	87.6*
SMILES	SENP7 inh	SENP1 FRET inh	SENP8 block-1	SENP6 block	SENP8 block-2	SENP8 confirm	SENP6 conf	SENP7 confirm	Casp3 select	SENP luc ctr
OC1(c2ccccc2)CN(c2ccccc2)C2=[N+]1CCS2 (centres undefined)	-0.5	0.8	-5.1	-1.7	4.6	.	.	.	.	.
CCN1CCC(N2CCN(c3ccc(Cl)cc3)CC2)CC1	1.7	.	1.1	78.4*	.	-11.8	-10.3	-9.1	4.8	-0.2
Cc1ccc(C(=O)Nc2nc3nc(-c4ccccc4)cc(=O)n3[nH]2)cc1	2.5	-0.7	-1.5	-1.5	7.5	.	.	.	.	.
CC(=O)Nc1ccc2oc(-c3ccccc3Br)nc2c1	58.7*	1.3	58.3*	83.6*	-222.0	81.0*	76.3*	90.4*	67.7*	64.7*
COc1ccc2occ(C(=O)c3ccccc3)c2c1	18.9	1.5	27.5	-17.7	4.4	.	.	.	.	.
CC(C)(C)c1ccc2c(c1)C(=O)c1ccccc1C2=O	95.9*	2.9	66.2*	96.2*	19.3	-2.3	59.3*	81.9*	43.7	44.0
O=C(O)c1cccc(COc2cccc3ccccc23)c1	95.9*	0.4	97.1*	97.2*	17.3	98.2*	100.1*	103.0*	84.5*	98.8*
COc1ccc(C(N)c2nccc3cc(OC)c(OC)cc23)cc1OC (centres undefined)	69.8*	-42.5	49.3	75.1*	-83.4	-25.8	-13.1	-5.7	-9.1	-6.9
O=c1/c(=C/c2ccc(O)cc2)sc2n1CCCN=2	63.5*	-41.0	80.3*	85.9*	15.0	86.2*	84.4*	95.6*	88.4*	84.0*
O=C1/C(=C/c2ccccc2)Oc2cc(OC(=O)N3CCOCC3)ccc21	-7.9	-2.2	-15.6	-15.4	-3.3	.	.	.	.	.
O=C(COc1ccccc1)Nc1ccc(-c2nnc(-c3ccco3)o2)cc1	-15.2	-1.8	-16.4	1.9	-453.4	.	.	.	.	.
CCCCCCC#Cc1ccc2c(c1)COc1c3ccccc3nn1-2	-5.7	1.4	-13.6	-14.7	9.9	.	.	.	.	.
Cn1cc([N+](=O)[O-])c(C(=O)N/N=C\c2c[nH]c3ccccc23)n1	7.1	-0.7	-2.2	-6.8	12.5	.	.	.	.	.
CSc1ncccc1C(=O)Nc1nc2ccc(S(C)(=O)=O)cc2s1	5.2	-0.8	1.9	-11.4	-62.2	.	.	.	.	.
O=C(O)c1ccc(-c2cccc([N+](=O)[O-])c2)o1	-8.3	-2.0	-8.7	-10.1	31.2	.	.	.	.	.
